# Source: PubChem
# Most compounds without a hit are left out; they make up all but 1.8% or so of the library.
# M4 ag: agonists of human muscarinic M4 receptor (CHRM4). AID 624127. activation, % at 3 µM. CHO-K1 hM4/Gqi5, Fluo-8 calcium fluorescence; vehicle 0%, full acetylcholine response 100%. P08173. actives 0.14% (n = 360,000);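 active means activation above the run mean over all test wells plus 3 SD, cut at about 32% in these data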;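 further: peak over basal fluorescence ratio per well then scaled between controls; 0% = DMSO wells and 100% = acetylcholine at EC100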
# Target sequence (P08173 whole entry, looked up): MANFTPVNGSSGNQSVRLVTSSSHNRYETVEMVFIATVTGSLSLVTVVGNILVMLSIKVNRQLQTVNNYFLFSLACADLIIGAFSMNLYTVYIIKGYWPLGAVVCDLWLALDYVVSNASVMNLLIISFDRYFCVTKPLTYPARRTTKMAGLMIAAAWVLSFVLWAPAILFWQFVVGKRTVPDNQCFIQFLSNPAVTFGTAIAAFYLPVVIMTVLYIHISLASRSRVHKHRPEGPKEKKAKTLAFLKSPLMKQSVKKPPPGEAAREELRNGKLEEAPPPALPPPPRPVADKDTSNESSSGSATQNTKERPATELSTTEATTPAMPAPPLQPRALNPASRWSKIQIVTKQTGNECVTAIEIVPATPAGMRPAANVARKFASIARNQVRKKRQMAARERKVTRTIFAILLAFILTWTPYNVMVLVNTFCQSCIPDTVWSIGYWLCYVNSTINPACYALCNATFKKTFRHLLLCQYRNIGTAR
# M5 PAM: positive allosteric modulators of human muscarinic M5 receptor; P08912; CHO-K1 hM5, Fluo-8 calcium, ACh EC20 PAM; 0% = ACh EC20, 100% = ACh EC100; activation, % at 3 µM; actives 0.3% (n = 360,000); AID 624038;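 active means activation above the run cutoff, the mean activation of all test compounds plus 3 SD, cut at about 18% in these data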
#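 System: CHO-K1 cell line with stable human muscarinic M5 receptor expression | Also added: EC20 acetylcholine as agonist stimulus | Compound: One concentration, 3 µM final (nominal) | Timing: Fluo-8 loading 80 min at 37 °C plus 30 min room temperature | Measured by: Fluo-8 calcium dye fluorescence, kinetic read | Read-out basis: % activation, ACh-normalized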
# M5 ag: CHRM5 agonism in calcium assay; activation, % at 3 µM; CHO-K1 hM5 cells, Fluo-8 calcium fluorescence; 0% DMSO wells, 100% maximal acetylcholine response; actives 0.19% (n = 360,000); P08912;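 active means activation above the run's mean over test compounds plus 3 SD, cut at about 23% in these data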;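 further: signal is peak over basal fluorescence ratio across the kinetic read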
# M5 antag: blocks acetylcholine activation of human M5 receptor. AID 624040. CHO-hM5 cells, Fluo-8 calcium fluorescence, ACh EC80. P08912. actives 0.59% (n = 360,000). inhibition, % at 3 µM;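 active means inhibition above a per-plate cutoff, the mean of that plate's test compounds plus 3 SD, cut at about 27% in these data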;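 further: 0% = acetylcholine EC80 with DMSO and 100% = DMSO without agonist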
# CHRM4 PAM: positive allosteric modulators of human muscarinic M4 receptor | P08173 | CHO-K1 hM4/Gqi5, Fluo-8 calcium fluorescence, ACh EC20; 0% = ACh EC20, 100% = maximal ACh | activation, % at 3 µM | actives 0.4% (n = 360,000);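 active means activation above its plate's cutoff, the mean activation of sample wells plus 3 SD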
# CHRM4 antagonist: antagonists of human muscarinic M4 receptor (CHRM4) | CHO-hM4 cells, ACh EC80, Fluo-8 calcium fluorescence | inhibition, % at 3 µM | actives 0.73% (n = 360,000) | AID 624125;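 active means inhibition above its plate's cutoff, the mean inhibition of sample wells plus 3 SD, cut at about 27% in these data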;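 further: 0% = acetylcholine EC80 with DMSO and 100% = DMSO without agonist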
# * marks the source's active call; other numbers are inactive results.
SMILES,M4 ag,M5 PAM,M5 ag,M5 antag,CHRM4 PAM,CHRM4 antagonist
CN(Cc1ccccc1)C(=O)c1csc([C@H]2C[C@H](O)[C@@H](CO)O2)n1,0.0,-2.4,0.1,-3.5,1.9,0.1
O=C(Nc1cccc(Br)c1)c1ccc2c(c1)SC1=NS(=O)(=O)CCN12,0.7,4.8,0.6,-0.1,22.6*,-5.0
O=C(O)CC(NNC(=O)c1ccccc1)C(=O)Nc1ccc([N+](=O)[O-])cc1 (configuration not stated),1.2,8.5,1.6,-17.5,14.4,-5.1
C=CCSc1nsc(NC(=O)Nc2ccc(F)cc2)n1,11.4,-21.3,3.2,32.9*,-8.6,13.6
CCCCNc1c(-c2ccc(-c3cccc(Cl)c3)cc2)nc2ccccn12,4.8,-18.1,-1.9,15.5,-14.7,9.0
O=C(N/N=C/c1ccncc1)c1nc(-c2ccccc2)n2c1CCCCC2,2.1,-5.2,-3.7,9.7,-1.2,28.7*
CC(C)(C)OC(=O)CNC(=O)c1nc[nH]c1C(=O)N1CCNCC1,0.1,13.2,-0.3,-0.6,6.1,-2.3
Oc1ccccc1Oc1ncc(Br)c(N2CCOCC2)n1,0.9,-22.6,-7.7,10.9,-17.9,40.2*
Cn1cnc([N+](=O)[O-])c1S(=O)(=O)Oc1ccc(Cl)cc1,2.9,-13.8,-2.7,26.3,-8.6,27.8*
O=C(NCCn1cc(SCc2ccc(F)cc2)c2ccccc21)c1ccccc1F,8.5,-15.8,0.8,4.2,-12.2,28.2*
CC(=O)CC(=O)Nc1ccn(-c2ccccc2)n1,1.2,19.5*,-0.5,6.3,0.0,-0.8
Cc1nnc(N(CCC#N)CCC#N)s1,0.3,-0.8,-0.5,6.6,14.4,-0.5
Fc1ccc(COc2ccc(Cl)cc2/C=N/Nc2nc(N3CCCC3)nc(N3CCCC3)n2)cc1,34.1*,-9.3,1.7,17.1,-15.4,-0.7
Cc1ccc(C(C)C)c(OCC(=O)NC(=S)Nc2ccccc2N2CCOCC2)c1,0.6,-0.2,-3.2,19.3,1.9,7.6
CCOc1ccc(NC(=O)Nc2cc(OCC(F)(F)F)cc(OCC(F)(F)F)c2)cc1,9.7,-14.9,1.3,28.0*,-9.2,8.6
Cc1ccc2c(c1)C(=O)C(=O)N2Cc1ccc(C(F)(F)F)cc1,32.1*,7.4,43.8*,-1.0,-3.4,-4.9
CCCn1cc(SCC(=O)Nc2ccc3c(c2)OCO3)c2ccccc21,5.2,-19.5,28.5*,5.4,-4.6,-11.1
COC(C#CCCN(C)C)(c1ccccc1)c1ccccc1,0.9,-18.9,-7.8,93.7*,-18.2,34.9*
COc1cc(C(=O)OCc2cccc(OC)c2OC)ccc1OCC(=O)N1CCOCC1,3.0,-0.2,1.6,6.5,21.8*,-2.9
Brc1cccc(OCCCCN2CCCCC2)c1,3.4,-19.9,-7.0,20.9,-38.9,53.4*
CCN1CCN(C(=O)c2ccc(Cl)c(S(=O)(=O)N(C)c3ccccc3)c2)CC1,2.8,5.2,0.3,-1.9,20.0*,-1.4
c1ccc(CCn2nnc3ccccc32)cc1,-0.2,-2.2,-1.0,-0.8,-12.9,9.6
COc1ccc(-n2c(CSc3nc(C)cc(C)n3)nnc2SCC(=O)Nc2nccs2)cc1,0.3,-8.6,0.9,4.8,0.2,-3.0
CCOC(=O)c1sc(S(C)=O)c2c1CCc1conc1-2 (configuration not stated),0.0,7.8,4.9,-2.4,9.2,-1.9
CN(NC(=O)c1ccccc1F)c1ncccc1[N+](=O)[O-],0.2,9.2,-3.8,0.0,9.7,-4.3
SMILES,M4 ag,M5 PAM,M5 ag,M5 antag,CHRM4 PAM,CHRM4 antagonist
COc1ccc(NC(=O)c2nnn(CC(=O)Nc3ccc4c(c3)OCO4)c2N)cc1OC,0.2,-6.1,-5.8,19.0,2.0,2.2
CCOC(=O)C1CSC(CC(=O)Nc2ccc(OC(F)(F)F)cc2)C(=O)N1 (configuration not stated),1.1,-10.5,-3.0,12.8,-24.2,9.4
O=C(O)c1ccc(N/N=C/c2ccc(-c3cccc(Cl)c3)o2)cc1,17.0,11.1,14.2,-2.4,-6.3,9.3
COc1ccc(S(=O)(=O)N2CCC(O)(c3ccc(Cl)cc3)CC2)cc1,5.0,-13.5,-5.7,1.9,-6.7,8.7
Nc1cnccc1C(=O)O,5.4,-14.7,23.8*,2.9,2.5,3.0
O=C1c2ccccc2C(Nc2ccc(Cl)cn2)N1c1ccccn1 (configuration not stated),0.0,-1.2,-1.7,3.7,18.4*,-12.7
CCOc1ccccc1NC(=O)C(OC(=O)c1ccc(O)cc1)c1ccccc1 (configuration not stated),3.7,-13.1,-0.6,28.8*,-6.3,6.9
Cc1ccc(-c2nc(CS(=O)CC(=O)NCc3ccc(Cl)cc3)c(C)o2)cc1 (configuration not stated),0.3,-0.8,-1.7,-2.7,8.7,-15.0
CCOC(=O)C1=CC[C@@H](c2ccccc2)N(S(=O)(=O)c2ccc(C)cc2)[C@H]1C#N,6.6,4.2,2.3,2.7,-5.8,31.5*
O=C(O)c1c(C(=O)O)c(-c2ccc(F)cc2)n2c1CCC2,-0.1,-2.4,-1.8,10.1,-7.2,6.4
CCOC(=O)C1CCCN(C(=O)Cn2nc(C)c3c(C)n(-c4ccccc4)nc3c2=O)C1 (configuration not stated),1.1,12.6,-2.4,2.3,17.5*,0.4
CCc1nccn1CCC(=O)NC1CC(C)(C)Cc2c1cnn2-c1cccc(F)c1 (configuration not stated),2.2,-3.9,-5.1,5.9,-0.3,-4.8
Nc1nc(Nc2ccccc2F)sc1C(=O)c1ccccc1,0.8,5.7,28.1*,-6.0,2.0,-1.6
Cc1ccc(S(=O)(=O)Nc2ccccc2C(=O)Nc2nc(-c3ccc(F)cc3)cs2)cc1,12.4,-18.0,6.4,37.8*,-24.4,20.9
CS(=O)(=O)Nc1ccc(F)cc1,0.1,-2.8,4.9,-7.9,-0.8,2.5
O=C(NN=C1CCCC1)c1sc2ccccc2c1Cl,1.4,-0.7,2.9,10.5,9.2,-5.8
CCOC(=O)N1CCN(C(=O)Cc2ccccc2[N+](=O)[O-])CC1,-0.3,1.9,1.0,5.9,-0.9,8.5
CC(=O)c1ccc(NC(=O)Nc2ccc(Cl)cc2)cc1,27.5,-20.6,10.2,24.0,-14.5,5.8
